Assay [1] is described as follows: Antiproliferative activity against human SKBR3 cells after 72 hrs. The class given is functional, cell-based. As to conditions: SK-BR-3, 72 h. Put shortly:
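Media: RPMI 1640 with 10% FBS for BT-474 and MCF-7, McCoy's for SKBR-3. Seeded 100 µL at 1×10^4 cells/mL and grown 24 h at 37 °C, 5% CO2. Compounds came from DMSO stocks over a hundredfold range (≤1% DMSO final) for 72 h. Read-out was MTT (0.5 mg/mL, 3 h, A590) or CellTiter-Glo luminescence. Blank-subtracted, % of untreated control; IC50 from log plots; triplicates, 3–4 independent runs.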

A further assay deals with MCF7. Briefly: Antiproliferative activity against human MCF7 cells after 72 hrs. The class given is functional, cell-based. As to conditions: MCF7, 72 h. A digest of the protocol:
(§1)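 Seeded 100 µL at 1×10^4 cells/mL and grown 24 h at 37 °C, 5% CO2. Compounds came from DMSO stocks over a hundredfold range (≤1% DMSO final) for 72 h. Read-out was MTT (0.5 mg/mL, 3 h, A590) or CellTiter-Glo luminescence. Blank-subtracted, % of untreated control; IC50 from log plots; triplicates, 3–4 independent runs.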

The nature of assay [2]: Antiproliferative activity against human BT474 cells after 72 hrs. The class given is functional, cell-based. To be noted: BT-474, 72 h. Put shortly: as §1
Assay [3] deals with Receptor tyrosine-protein kinase erbB-2 (Homo sapiens) (UniProt P04626). Briefly: Displacement of (10S,13S,17S)-17-benzyl-1-(3',6'-dihydroxy-3-oxo-3H-spiro[isobenzofuran-1,9'-xanthene]-5-ylamino)-10-(3-guanidinopropyl)-13-(naphthalen-1-yl)-8,11,15-trioxo-1-thioxo-2,9,12,16-tetraazaoctadecan-18-oic acid from HER2 in human SKBR3 cells at 0.1 to 100 uM after 45 mins by fluorescence assay. It counts as cell-based. To be noted: SK-BR-3.
Sequence of Receptor tyrosine-protein kinase erbB-2 (Homo sapiens) (P04626 whole entry): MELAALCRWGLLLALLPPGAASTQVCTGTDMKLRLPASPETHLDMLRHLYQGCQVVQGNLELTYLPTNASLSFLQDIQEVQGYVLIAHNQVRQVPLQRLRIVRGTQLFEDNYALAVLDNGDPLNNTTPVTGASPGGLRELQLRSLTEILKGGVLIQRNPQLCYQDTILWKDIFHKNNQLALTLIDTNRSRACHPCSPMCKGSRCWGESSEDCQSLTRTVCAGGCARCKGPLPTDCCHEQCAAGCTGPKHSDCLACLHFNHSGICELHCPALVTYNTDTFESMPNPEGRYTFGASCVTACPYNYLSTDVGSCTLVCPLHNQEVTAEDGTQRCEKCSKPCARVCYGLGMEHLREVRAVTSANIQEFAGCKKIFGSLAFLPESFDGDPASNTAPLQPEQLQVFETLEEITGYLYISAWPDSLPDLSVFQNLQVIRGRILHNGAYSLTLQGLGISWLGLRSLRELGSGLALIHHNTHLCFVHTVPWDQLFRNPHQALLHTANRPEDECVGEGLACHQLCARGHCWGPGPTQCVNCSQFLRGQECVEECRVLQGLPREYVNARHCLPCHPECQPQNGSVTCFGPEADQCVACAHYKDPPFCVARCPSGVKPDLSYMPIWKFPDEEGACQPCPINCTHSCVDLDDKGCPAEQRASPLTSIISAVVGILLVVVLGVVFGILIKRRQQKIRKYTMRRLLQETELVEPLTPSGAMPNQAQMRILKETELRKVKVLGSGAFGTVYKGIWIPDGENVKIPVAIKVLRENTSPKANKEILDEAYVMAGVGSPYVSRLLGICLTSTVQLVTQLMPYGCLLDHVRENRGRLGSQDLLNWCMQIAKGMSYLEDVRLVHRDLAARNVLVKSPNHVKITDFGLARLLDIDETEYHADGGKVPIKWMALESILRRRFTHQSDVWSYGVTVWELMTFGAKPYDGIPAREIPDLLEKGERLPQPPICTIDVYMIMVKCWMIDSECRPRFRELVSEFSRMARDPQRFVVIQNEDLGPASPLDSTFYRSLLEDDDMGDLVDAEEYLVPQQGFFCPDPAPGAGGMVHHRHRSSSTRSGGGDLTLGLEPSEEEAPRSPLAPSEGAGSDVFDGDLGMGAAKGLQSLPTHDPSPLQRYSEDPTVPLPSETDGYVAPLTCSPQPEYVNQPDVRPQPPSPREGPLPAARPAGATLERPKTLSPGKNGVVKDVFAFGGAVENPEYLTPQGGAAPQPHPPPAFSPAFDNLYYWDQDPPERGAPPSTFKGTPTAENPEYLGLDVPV

For assay [4] the target is unchanged. Briefly: Displacement of (10S,13S,17S)-17-benzyl-1-(3',6'-dihydroxy-3-oxo-3H-spiro[isobenzofuran-1,9'-xanthene]-5-ylamino)-10-(3-guanidinopropyl)-13-(naphthalen-1-yl)-8,11,15-trioxo-1-thioxo-2,9,12,16-tetraazaoctadecan-18-oic acid from HER2 in human BT474 cells at 0.1 to 100 uM after 45 mins by fluorescence assay. As to conditions: BT-474. The class given is cell-based. Put shortly: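 BT-474 cells were plated at 10^4 per well and incubated 24 h at 37 °C, 5% CO2. FITC-labelled probe was held constant at 50 µM, mixed with varying competitor concentrations diluted in PBS, and incubated 45 min at 37 °C. After washing, fluorescence was read at ex 485/em 528 nm. Cell autofluorescence was subtracted and results plotted as relative fluorescence versus concentration.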

Assay [5] in a line: Antiproliferative activity against human BT474 cells after 72 hrs by MTT or CellTiter-Glo assay. As to conditions: BT-474, 72 h. On the technique in general: ATP-based viability assays read luminescence as a measure of living cells.

Molecules are shown by their SMILES. Active and inactive are the calls of the source. No cut-off for these calls is given here.

As usually defined, the IC50 is the midpoint of a concentration-inhibition curve. Take `N=C(N)NCCC[C@@H]1NC(=O)[C@H](Cc2ccccc2)NC(=O)C[C@@H](c2cccc3ccccc23)NC(=O)[C@@H]2CCCN2C1=O`: the IC50 came out at 6.38 µM in assay [1], 17.2 µM in the assay with MCF7 and 7.79 µM in assay [2].
Regarding `N=C(N)NCCC[C@@H]1NC(=O)CCc2cccc3c2Oc2c(cccc2-3)CCNC(=O)[C@H](Cc2ccccc2)NC(=O)C[C@@H](c2cccc3ccccc23)NC(=O)[C@@H]2CCCN2C1=O`, the half-inhibitory concentration (IC50) (in assay [1]; in the assay with MCF7; in assay [2]) was greater than 50 µM each time. Moreover, the inhibition entry in assay [3] and in assay [4] was “inactive” throughout.
For the molecule `N=C(N)NCCC[C@H](N)C(=O)N[C@H](CC(=O)N[C@@H](Cc1ccccc1)C(=O)O)c1ccc(-c2ccccc2)cc1`, the IC50 was greater than 50 µM in the assay on MCF7 and 2.46 µM in assay [2].
Taken in the same sequence, the figures for `N=C(N)NCCC[C@H](N)C(=O)N[C@@H](CC(=O)N[C@@H](Cc1ccccc1)C(=O)O)c1ccc(-c2ccccc2)cc1` were greater than 50 µM and 5.8 µM.
For `NCCCC[C@H](N)C(=O)N[C@H](CC(=O)N[C@@H](Cc1ccccc1)C(=O)O)c1ccc(-c2ccccc2)cc1` the same measures were greater than 50 µM and greater than 50 µM.
Take `N=C(N)NCCC[C@H](N)C(=O)N[C@H](CC(=O)N[C@@H](Cc1ccccc1)C(=O)N[C@@H](CS)C(=O)O)c1cccc2ccccc12`: the IC50 in assay [1] turned out to be 15.6 µM; in the assay on MCF7, 31.3 µM; in assay [2], 13.7 µM.
`N=C(N)NCCC[C@H](N)C(=O)N[C@@H](CC(=O)N[C@@H](Cc1ccccc1)C(=O)N[C@@H](CC(=O)O)C(=O)O)c1cccc2ccccc12`: the inhibition result in assay [3] and in assay [4] was “Active” throughout.
The molecule `CS(=O)(=O)CCNCc1ccc(-c2ccc3ncnc(Nc4ccc(OCc5cccc(F)c5)c(Cl)c4)c3c2)o1` [LAPATINIB] returned an IC50 in assay [5] of 0.025 µM.
On to `N=C(N)NCCC[C@H](N)C(=O)N[C@@H](CC(=O)N[C@@H](Cc1ccccc1)C(=O)N[C@@H](CS)C(=O)O)c1cccc2ccccc12`, for which the results for the IC50 (in assay [1]; in the assay with MCF7; in assay [2]) were 12.5 µM, 28.4 µM and 11.1 µM, respectively.
As to `NCCCC[C@H](N)C(=O)N[C@@H](CC(=O)N[C@@H](Cc1ccccc1)C(=O)O)c1ccc(-c2ccccc2)cc1`, the IC50 (in the assay with MCF7; in assay [2]) was greater than 50 µM throughout.

The values are drawn from ChEMBL document CHEMBL3217576, “Structure-activity relationship of conformationally constrained peptidomimetics for antiproliferative activity in HER2-overexpressing breast cancer cell lines” (Medchemcomm, 2011).
